According to ChEMBL document CHEMBL5346868 (Eur J Med Chem, 2023):

Experiments:
[1] = test system: SARS-CoV-2; test: Antiviral activity against SARS-CoV-2 BetaCoV/Belgium/GHB-03021/2020 infected in african green monkey Vero cells assessed as decline in virus induced cytopathogenicity measured after 4 days by argon laser scanning microscopic analysis; type: functional, organism-based; settings: Severe acute respiratory syndrome coronavirus 2, BetaCoV/Belgium/GHB-03021/2020, Vero, 96 h
[2] = Cytotoxicity against african green monkey Vero E6 cells by MTS assay; type: toxicity, cell-based, Vero C1008; settings: chlorocebus sabaeus
How it was run: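 Cytotoxicity is measured on treated, uninfected Vero E6 cells in parallel with the antiviral assays, using a standard MTS assay. CC50 is the concentration causing a 50% adverse effect on host cells.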

[3] = test system: Enterovirus A71; test: Antiviral activity against human enterovirus 71 87-2008; type: functional, organism-based; settings: Enterovirus A
[4] = Cytotoxicity against human RD cells by MTS assay; type: toxicity, cell-based
How it was run: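 Treated, uninfected RD or HeLa cells are run alongside the matching enterovirus CPE assays, with viability read by MTS. CC50 is the concentration giving a 50% adverse effect on host cells.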

[5] = test system: Enterovirus A71; test: Antiviral activity against human enterovirus 71 BrCr infected in human RD cells measured by colorometric based MTS/PMS method; type: functional, organism-based; settings: Enterovirus A
How it was run: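 EV71 BrCr in confluent RD cells (MEM, 10% heat-inactivated FBS) infected with ~100 CCID50 and given a compound dilution series. Incubation was 3 days at 37 °C, 5% CO2, with residual viability read by MTS. EC50 is the concentration giving 50% antiviral effect. Toxicity was run in parallel on treated uninfected cells. Values are means of ≥2 independent experiments.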

[6] = Selectivity index, ratio of CC50 for human RD cells to EC50 for antiviral activity against human Enterovirus 71; type: toxicity; settings: read-out: Ratio CC50/EC50
How it was run: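 SI is calculated as CC50 on uninfected RD cells divided by EC50 in the 3-day EV71 BrCr CPE-reduction MTS assay.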

[7] = test system: Zika virus; test: Antiviral activity against ZIKV MR766 infected in african green monkey Vero E6 cells assessed as decline in virus induced cytopathogenicity measured after 5 days by MTS based microscopic analysis; type: functional, organism-based; settings: MR766, Vero C1008, 120 h
How it was run: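 Vero E6 cells (10^4/well) are seeded in MEM with 2% FCS and left to adhere overnight. Cells are then infected with ZIKV MR766 (passaged in C6/36 cells) and given 2-fold serial compound dilutions. After 5 days, CPE is scored by MTS and by microscopy of fixed, stained cells. EC50 is the 50% antiviral effect.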

[8] = test system: Enterovirus A71; test: Antiviral activity against human Enterovirus 71 BrCr infected in human RD cells assessed as reduction of virus induced cytopathic effect incubated for 3 days by MTS assay; type: functional, organism-based; settings: Enterovirus A, 72 h
How it was run: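 Confluent RD cells (EMEM, 10% heat-inactivated FBS) are infected with ~100 CCID50 of EV71 BrCr and treated with a compound dilution series. After 3 days at 37 °C, 5% CO2, residual viability is measured by MTS. EC50 is the concentration giving 50% antiviral effect, from at least 2–3 independent experiments.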

[9] = test system: Enterovirus A71; test: Antiviral activity against human enterovirus 71; type: functional, organism-based; settings: Enterovirus A

Row | Compound | EC50 [1] [nM] | CC50 [2] [nM] | EC50 [3] [nM] | CC50 [4] [nM] | EC50 [5] [nM] | selectivity ratio [6] | EC50 [7] [nM] | EC50 [8] [nM] | EC50 [9] [nM]
1 | CCC(CC)COC(=O)[C@H](C)N[P@](=O)(OC[C@H]1O[C@@](C#N)(c2ccc3c(N)ncnn23)[C@H](O)[C@@H]1O)Oc1ccccc1 | 58 | > 10000 | 991 | – | – | – | – | – | –
2 | OC[C@H]1O[C@@H](n2cnc3c(NCc4cccc(C(F)(F)F)c4)ncnc32)[C@H](O)[C@@H]1O | > 100000 | > 100000 | – | > 100000 | 68 | > 2770 | > 100000 | 36 | –
3 | OC[C@H]1O[C@@H](n2cnc3c(NCc4ccccc4)ncnc32)[C@H](O)[C@@H]1O [N6-BENZYLADENOSINE] | – | – | – | – | – | – | – | – | 280
